Measured values taken from ChEMBL document CHEMBL1955747, “Maximizing lipophilic efficiency: the use of Free-Wilson analysis in the design of inhibitors of acetyl-CoA carboxylase” (J Med Chem, 2012).
Values after ≈ are worked out from the molar mass of the structure shown.

Assays:
[1] = Intrinsic clearance in human liver microsomes; assay type: ADME, Microsome; conditions: read-out: CLH
[2] = Aqueous solubility at pH 7.4; assay type: physicochemical; conditions: buffer
Acetyl-CoA carboxylase 1 = Acetyl-CoA carboxylase 1 (Rattus norvegicus, UniProt P11497); test: Inhibition of rat liver Acetyl-CoA carboxylase 1 using acetyl-CoA as substrate preincubated for 10 mins prior substrate addition measured after 20 mins by luminescence counting
Procedure, shortened: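 Each IC50 comes from single-point inhibition data run in triplicate. The reported value is the arithmetic mean of at least three independent replicates ± SEM.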

Acetyl-CoA carboxylase 2 = Acetyl-CoA carboxylase 2 (Homo sapiens, UniProt O00763); test: Inhibition of human Acetyl-CoA carboxylase 2 expressed in CHO cells after 1 hr by fluorescence assay; assay type: cell-based
[3] = Aqueous solubility at pH 6.5; assay type: physicochemical; conditions: buffer
[4] = Permeability across dog RRCK cells; assay type: ADME, cell-based, Canis lupus familiaris, MDCKII-LE; conditions: MDCK, read-out: permeability
[5] = Plasma clearance in po dosed Sprague-Dawley rat; assay type: ADME, organism-based
Rattus norvegicus [6] = test: Volume of distribution at steady state in po dosed Sprague-Dawley rat; assay type: ADME, organism-based; conditions: in vivo
[7] = Half life in po dosed Sprague-Dawley rat; assay type: ADME, organism-based; conditions: in vivo
[8] = Oral bioavailability in Sprague-Dawley rat; assay type: ADME, organism-based; conditions: in vivo
[9] = Fraction unbound in Sprague-Dawley rat plasma; assay type: ADME, cell-free
Rattus norvegicus [10] = test: Antidiabetic activity in po dosed Sprague-Dawley rat assessed as inhibition of malonyl-CoA production in liver after 2 hrs by LC-MS analysis; assay type: functional
Rattus norvegicus [11] = test: Antidiabetic activity in po dosed Sprague-Dawley rat assessed as inhibition of malonyl-CoA production in quadriceps after 2 hrs by LC-MS analysis; assay type: functional
Rattus norvegicus [12] = test: Antidiabetic activity in Sprague-Dawley rat assessed as inhibition of malonyl-CoA production in liver at 50 mg/kg, po after 2 hrs by LC-MS analysis; assay type: functional
Rattus norvegicus [13] = test: Antidiabetic activity in Sprague-Dawley rat assessed as inhibition of malonyl-CoA production in quadriceps at 50 mg/kg, po after 2 hrs by LC-MS analysis; assay type: functional

Chain of Acetyl-CoA carboxylase 2 (O00763 whole entry): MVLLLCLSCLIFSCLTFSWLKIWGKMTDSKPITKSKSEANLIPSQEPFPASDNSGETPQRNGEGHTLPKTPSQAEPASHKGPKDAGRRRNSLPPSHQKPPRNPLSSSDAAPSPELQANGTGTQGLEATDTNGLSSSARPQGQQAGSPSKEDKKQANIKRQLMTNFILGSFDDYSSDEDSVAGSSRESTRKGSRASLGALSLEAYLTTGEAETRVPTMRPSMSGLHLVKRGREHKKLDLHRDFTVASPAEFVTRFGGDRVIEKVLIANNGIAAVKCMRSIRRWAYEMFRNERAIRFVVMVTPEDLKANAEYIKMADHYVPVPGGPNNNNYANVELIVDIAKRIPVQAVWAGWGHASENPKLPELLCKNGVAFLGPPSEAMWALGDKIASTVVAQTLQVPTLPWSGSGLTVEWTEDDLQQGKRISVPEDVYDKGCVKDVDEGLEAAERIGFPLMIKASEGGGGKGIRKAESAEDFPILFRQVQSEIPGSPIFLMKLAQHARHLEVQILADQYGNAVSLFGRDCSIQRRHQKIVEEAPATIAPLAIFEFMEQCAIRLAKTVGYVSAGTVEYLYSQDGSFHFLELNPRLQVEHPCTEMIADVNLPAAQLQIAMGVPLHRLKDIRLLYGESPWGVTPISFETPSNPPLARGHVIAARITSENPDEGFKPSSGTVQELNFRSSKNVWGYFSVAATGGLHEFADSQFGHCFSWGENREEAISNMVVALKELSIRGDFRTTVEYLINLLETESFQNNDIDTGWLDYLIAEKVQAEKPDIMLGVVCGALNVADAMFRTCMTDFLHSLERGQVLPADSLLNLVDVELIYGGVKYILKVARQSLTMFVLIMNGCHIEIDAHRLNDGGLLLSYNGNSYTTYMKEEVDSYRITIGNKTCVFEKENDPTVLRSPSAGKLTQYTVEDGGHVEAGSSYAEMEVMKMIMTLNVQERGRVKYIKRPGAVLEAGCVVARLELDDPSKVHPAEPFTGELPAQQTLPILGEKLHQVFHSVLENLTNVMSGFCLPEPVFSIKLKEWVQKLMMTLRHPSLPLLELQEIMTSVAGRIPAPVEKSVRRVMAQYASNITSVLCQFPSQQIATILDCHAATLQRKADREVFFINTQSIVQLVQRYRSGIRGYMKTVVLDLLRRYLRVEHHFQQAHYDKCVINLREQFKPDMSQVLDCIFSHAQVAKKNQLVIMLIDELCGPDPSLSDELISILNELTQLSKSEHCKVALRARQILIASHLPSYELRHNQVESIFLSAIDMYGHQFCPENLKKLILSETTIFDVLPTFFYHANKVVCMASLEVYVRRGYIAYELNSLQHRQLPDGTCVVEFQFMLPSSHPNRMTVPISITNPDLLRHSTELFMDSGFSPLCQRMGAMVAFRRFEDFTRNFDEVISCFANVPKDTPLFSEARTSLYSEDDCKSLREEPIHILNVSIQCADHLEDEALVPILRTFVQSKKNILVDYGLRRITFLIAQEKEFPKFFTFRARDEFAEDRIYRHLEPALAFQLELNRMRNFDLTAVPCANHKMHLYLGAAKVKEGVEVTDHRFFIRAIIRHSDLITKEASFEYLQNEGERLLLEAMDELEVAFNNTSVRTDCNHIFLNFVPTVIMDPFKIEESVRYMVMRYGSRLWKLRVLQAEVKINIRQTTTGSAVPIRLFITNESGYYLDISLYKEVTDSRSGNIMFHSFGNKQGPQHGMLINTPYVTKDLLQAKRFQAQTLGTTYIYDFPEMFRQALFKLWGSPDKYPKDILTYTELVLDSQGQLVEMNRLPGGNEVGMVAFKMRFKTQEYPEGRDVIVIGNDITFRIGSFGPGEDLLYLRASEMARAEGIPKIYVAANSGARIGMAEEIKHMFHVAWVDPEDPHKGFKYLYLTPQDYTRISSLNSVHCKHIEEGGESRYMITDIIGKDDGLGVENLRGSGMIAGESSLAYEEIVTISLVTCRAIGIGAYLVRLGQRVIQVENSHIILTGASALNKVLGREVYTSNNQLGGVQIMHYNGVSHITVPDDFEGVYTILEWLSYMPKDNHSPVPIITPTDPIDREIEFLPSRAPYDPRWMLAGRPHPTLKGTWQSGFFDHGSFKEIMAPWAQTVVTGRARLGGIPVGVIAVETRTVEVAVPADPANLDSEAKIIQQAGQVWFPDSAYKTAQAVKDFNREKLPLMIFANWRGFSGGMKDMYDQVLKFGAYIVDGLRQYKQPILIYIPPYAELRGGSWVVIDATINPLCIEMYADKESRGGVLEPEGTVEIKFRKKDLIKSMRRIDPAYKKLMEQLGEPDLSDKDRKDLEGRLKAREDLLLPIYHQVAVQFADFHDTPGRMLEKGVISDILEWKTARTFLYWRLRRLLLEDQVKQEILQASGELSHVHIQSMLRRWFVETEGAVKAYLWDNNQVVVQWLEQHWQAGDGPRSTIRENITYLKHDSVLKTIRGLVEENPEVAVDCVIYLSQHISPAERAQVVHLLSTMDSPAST

Row | IC50 (Acetyl-CoA carboxylase 1) [µM] | IC50 (Acetyl-CoA carboxylase 2) [µM] | SMILES | other results
1 |  |  | Cc1cc2c(cc1C)C(=O)CC1(CCN(C(=O)c3cc(C)c4[nH]ncc4c3)CC1)O2 | CLint scaled [1]: 68 mL/min/kg; solubility [2]: 19 µM (≈ 7.67 µg/mL)
2 | 0.046 | 0.063 | Cc1cc(C(=O)N2CCC3(CC2)CC(=O)c2nn(C4CCCCC4)cc2O3)cc2cn[nH]c12 | 
3 | 0.013 | 0.021 | Cn1ncc2ccc(C(=O)N3CCC4(CC3)CC(=O)c3nn(C(C)(C)C)cc3O4)cc21 | CLint scaled [1]: 13.1 mL/min/kg
4 | 0.017 |  | CC(C)(C)n1cc2c(n1)C(=O)CC1(CCN(C(=O)c3ccc4nc[nH]c4c3)CC1)O2 | CLint scaled [1]: < 8 mL/min/kg; solubility [3]: 300 µM (≈ 122 µg/mL); Papp [4]: 10.9 ×10⁻⁶ cm/s; CL/F [5]: 26 mL/min/kg; Vdss (Rattus norvegicus [6]): 2.3 L/kg; half-life [7]: 4.2 h; bioavailability [8]: 50%; fraction unbound [9]: 0.55; ED50 (Rattus norvegicus [10]): 1.6 mg/kg; ED50 (Rattus norvegicus [11]): 2.6 mg/kg; Imax (Rattus norvegicus [12]): 78%; Imax (Rattus norvegicus [13]): 75%
5 | 0.37 | 0.65 | Cc1cc(C(=O)N2CCC3(CC2)CC(=O)c2nn(C)cc2O3)cc2cn[nH]c12 | 
6 | 0.28 | 0.47 | Cc1cc(C(=O)N2CCC3(CC2)CC(=O)c2nn(C)c(C)c2O3)cc2cn[nH]c12 | 
7 | 0.062 | 0.063 | CCn1cc2c(n1)C(=O)CC1(CCN(C(=O)c3cc(C)c4[nH]ncc4c3)CC1)O2 | 
8 |  | 0.037 | CCn1nc2c(c1C)OC1(CCN(C(=O)c3cc(C)c4[nH]ncc4c3)CC1)CC2=O | 
9 |  | 0.045 | CCCn1cc2c(n1)C(=O)CC1(CCN(C(=O)c3cc(C)c4[nH]ncc4c3)CC1)O2 | 
10 |  | 0.023 | Cc1cc(C(=O)N2CCC3(CC2)CC(=O)c2nn(C(C)C)cc2O3)cc2cn[nH]c12 | 
11 | 0.26 |  | Cc1cc(C(=O)N2CCC3(CC2)CC(=O)c2nn(Cc4ccccc4)cc2O3)cc2cn[nH]c12 | 
12 |  | 0.014 | Cc1cc(C(=O)N2CCC3(CC2)CC(=O)c2nn(C4CCC4)cc2O3)cc2cn[nH]c12 | 
13 |  | 0.0094 | Cc1cc(C(=O)N2CCC3(CC2)CC(=O)c2nn(C4CCCC4)cc2O3)cc2cn[nH]c12 | 
14 | 0.007 | 0.0069 | Cc1cc(C(=O)N2CCC3(CC2)CC(=O)c2nn(C(C)(C)C)cc2O3)cc2cn[nH]c12 | 
15 | 0.029 | 0.042 | CCn1nc2c(c1C)OC1(CCN(C(=O)c3ccc4[nH]nc(C)c4c3)CC1)CC2=O | 
16 | 0.012 | 0.013 | CCn1nc2c(c1C)OC1(CCN(C(=O)c3cc(C)c4[nH]nc(C)c4c3)CC1)CC2=O | 
17 | 0.036 |  | CCc1n[nH]c2ccc(C(=O)N3CCC4(CC3)CC(=O)c3nn(CC)c(C)c3O4)cc12 | 
18 | 0.031 | 0.037 | CCc1cc(C(=O)N2CCC3(CC2)CC(=O)c2nn(CC)c(C)c2O3)cc2cn[nH]c12 | 
19 | 0.0115 |  | CCOc1cc(C(=O)N2CCC3(CC2)CC(=O)c2nn(CC)c(C)c2O3)cc2c(C)n[nH]c12 | 
20 | 0.1 | 0.092 | CCn1nc2c(c1C)OC1(CCN(C(=O)c3ccc4[nH]ncc4c3)CC1)CC2=O | 
21 | 0.049 | 0.08 | CCn1nc2c(c1C)OC1(CCN(C(=O)c3cc(C)c4nc[nH]c4c3)CC1)CC2=O | 
22 | 0.034 | 0.056 | CCn1nc2c(c1C)OC1(CCN(C(=O)c3cc(C)c4nc(C)[nH]c4c3)CC1)CC2=O | 
23 | 0.012 | 0.014 | Cc1n[nH]c2c(C)cc(C(=O)N3CCC4(CC3)CC(=O)c3nn(C(C)C)cc3O4)cc12 | CLint scaled [1]: < 8 mL/min/kg
24 |  |  | Cc1n[nH]c2c(C)cc(C(=O)N3CCC4(CC3)CC(=O)c3nn(C5CCOC5)c(C)c3O4)cc12 (configuration not stated) | CLint scaled [1]: 23.1 mL/min/kg
25 | 0.0096 | 0.0074 | Cc1cc(C(=O)N2CCC3(CC2)CC(=O)c2nn(C(C)(C)C)cc2O3)cc2[nH]cnc12 | CLint scaled [1]: 12.4 mL/min/kg
26 |  | 0.0066 | Cc1nc2c(C)cc(C(=O)N3CCC4(CC3)CC(=O)c3nn(C(C)(C)C)cc3O4)cc2[nH]1 | CLint scaled [1]: 15.1 mL/min/kg
